The results in this text go back to ChEMBL document CHEMBL1125330, “N-substituted pyrazino[2,3-c][1,2,6]thiadiazine 2,2-dioxides. A new class of diuretics” (J Med Chem, 1992).

What all share (settings): in vivo
Data set [1] is filed under the species Rattus norvegicus. Nature of the data set: Mean sodium excretion in rats (Control/Drug treatment value); value 0.41/2.06. The data set is classed as ADME, organism-based.
The species entered for data set [2] is Rattus norvegicus. Put plainly: Mean urinary output in rats (Control/Drug treatment value); value 22.8/35.1. The data set is classed as ADME, organism-based, Urine. In outline:
(§1)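 Water-loaded male Sprague-Dawley rats (HC/CFY, 175-200 g), eight per group, deprived of food and water 18 h. Single oral gavage of 20-25 mg/kg (some 10 mg/kg) in 1% CMC/0.1% Tween 80, then distilled water 2.5 mL/100 g bw po. Cumulative urine over 6 h in metabolic cages; mean mL/6 h/kg bw vs vehicle group.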

The species named for data set [3] is Rattus norvegicus. Nature of the data set: Mean sodium excretion in rats (Control/Drug treatment value); value 0.44/2.68. It is filed as ADME, organism-based.
The species named for data set [4] is Rattus norvegicus. Nature of the data set: Mean urinary output in rats (Control/Drug treatment value); value 26.1/45.7. It is filed as ADME, organism-based, Urine. In outline:
as §1

In turn, `CCCN1c2nc(CC)c(C)nc2C(N)=NS1(=O)=O` displayed a Na in the data set filed under Rattus norvegicus [1] of 5. Further, the V in the data set listed under Rattus norvegicus [2] amounted to 1.5.
In the data set filed under Rattus norvegicus [3], `CCCN1c2nc(C)c(C)nc2C(N)=NS1(=O)=O` registered a Na of 6.1. This molecule showed a V in the data set listed under Rattus norvegicus [4] of 1.8.
